ChEMBL document CHEMBL3244357, “Biologically oriented organic sulfur chemistry. 15. Organic disulfides and related substances. 41. Inhibition of the fungal pathogen Histoplasma capsulatum by some organic disulfides” (J Med Chem, 1977)
Converted amounts (≈) assume the structure as drawn. The source made the active and inactive calls. The rule behind the calls is not given here.

Legend:
[1] = test system: Histoplasma capsulatum; test: Antifungal activity against Histoplasma capsulatum infected in x-irradiated mouse assessed as prolongation of lifetime at 25 mg/kg, sc bid administered on day 0, 1 and 2 post infection; assay type: functional; conditions: route subcutaneous
Summary of the method: (§1)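 Mice infected with H. capsulatum were dosed sc at 0 and 4 h postinfection on days 0, 1 and 2, six doses in total. Read-out was % extension of lifetime beyond untreated controls. Amphotericin B, dosed the same way, served as positive control.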

[2] = test system: Histoplasma capsulatum; test: Antifungal activity against Histoplasma capsulatum 26 by agar dilution assay; assay type: functional
Summary of the method: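 In vitro MIC against H. capsulatum strain 26 by standard agar dilution. Amphotericin B was run as the standard in each test.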

[3] = test system: Histoplasma capsulatum; test: Antifungal activity against Histoplasma capsulatum infected in x-irradiated mouse assessed as prolongation of lifetime at 50 mg/kg, sc bid administered on day 0, 1 and 2 post infection; assay type: functional; conditions: route subcutaneous; summary of the method: as §1
[4] = test system: Mus musculus; test: Toxicity in ip dosed mouse; assay type: organism-based; conditions: in vivo
[5] = test system: Histoplasma capsulatum; test: Antifungal activity against Histoplasma capsulatum infected in x-irradiated mouse assessed as prolongation of lifetime at 13 mg/kg, sc bid administered on day 0, 1 and 2 post infection; assay type: functional; conditions: route subcutaneous; summary of the method: as §1
[6] = test system: Candida albicans; test: Antifungal activity against Candida albicans by disk-plate assay; assay type: functional, organism-based
[7] = test system: Candida albicans; test: Antifungal activity against Candida albicans infected in mouse; assay type: functional, organism-based
[8] = test system: Histoplasma capsulatum; test: Antifungal activity against Histoplasma capsulatum infected in x-irradiated mouse assessed as prolongation of lifetime at 6 mg/kg, sc bid administered on day 0, 1 and 2 post infection; assay type: functional; conditions: route subcutaneous; summary of the method: as §1
[9] = test system: Mus musculus; test: Toxicity in mouse at 50 mg/kg, sc bid; assay type: organism-based; parameters: dose 50 mg/kg, route subcutaneous; conditions: in vivo
[10] = test system: Histoplasma capsulatum; test: Antifungal activity against Histoplasma capsulatum infected in x-irradiated mouse assessed as prolongation of lifetime at 20 mg/kg, sc bid administered on day 0, 1 and 2 post infection; assay type: functional; conditions: route subcutaneous; summary of the method: as §1
[11] = test system: Histoplasma capsulatum; test: Antifungal activity against Histoplasma capsulatum infected in x-irradiated mouse assessed as prolongation of lifetime at 40 mg/kg, sc bid administered on day 0, 1 and 2 post infection; assay type: functional; conditions: route subcutaneous; summary of the method: as §1
[12] = test system: Histoplasma capsulatum; test: Antifungal activity against Histoplasma capsulatum infected in x-irradiated mouse assessed as prolongation of lifetime at 10 mg/kg, sc bid administered on day 0, 1 and 2 post infection; assay type: functional; conditions: route subcutaneous; summary of the method: as §1

| Compound | Activity [1] | MIC [2] | Activity [3] | Activity [4] | Activity [5] | also measured |
| --- | --- | --- | --- | --- | --- | --- |
| O=C(O)c1ccccc1SSC(=S)N1CCOCC1 | -5% | > 10 µg/mL | -7% | 0.1 g/kg | -2% |  |
| CN(C)C(=S)SSc1ccc(Cl)cc1 | 13% | 5 µg/mL (≈ 19 µM) | 11% | 1 g/kg | -14% | Activity [6]: Active; Activity [7]: inactive |
| COc1ccc(C(=S)SSc2ccc(C)cc2)cc1 | 7% | 20 µg/mL (≈ 65.3 µM) | -2% |  | 2% |  |
| S=C(SSc1ccccc1)N1CCOCC1 | 9% | 40 µg/mL (≈ 147 µM) |  |  | 11% | Activity [8]: 5%; Activity [9]: Toxic |
| Cc1ccc(SSCCN)cc1.Cl | 0% | > 20 µg/mL | 9% |  | 4% |  |
| S=C(SSC(=S)N1CCOCC1)N1CCOCC1 | 5% | 40 µg/mL (≈ 123 µM) |  |  | 5% | Activity [8]: 5%; Activity [9]: Toxic |
| CN(C)C(=S)SSc1ccccc1C(=O)O |  | < 1 µg/mL |  | 0.1 g/kg |  |  |
| Cc1ccc(SSCCCCS(=O)[O-])cc1.[Na+] | -6% | 20 µg/mL | -21% |  | 15% |  |
| CCCCCCCCCCN1CCSSC1=S |  | > 10 µg/mL |  | 0.1 g/kg |  |  |
| CC(C)(C)SSC(=S)N1CCOCC1 |  | > 40 µg/mL |  |  |  | Activity [10]: 5%; Activity [11]: 11%; Activity [12]: -4% |
| COc1ccc(CSSCCCCS(=O)[O-])cc1.[Na+] | -19% | 20 µg/mL | 9% |  | -2% |  |
| Cc1ccc(SSCC(=O)O)cc1 | -6% | 20 µg/mL (≈ 93.3 µM) | 0% |  | 17% |  |
| CCSSC(=S)N1CCOCC1 | 5% | 10 µg/mL (≈ 44.8 µM) |  |  | 5% | Activity [8]: 5%; Activity [9]: Toxic |
| Cc1ccc(SSC(=S)N2CCOCC2)cc1 | 0% | 40 µg/mL (≈ 140 µM) | 9% |  | 5% |  |
| S=C1SSCCN1CCCCC1CCCCC1 |  | 10 µg/mL (≈ 34.5 µM) |  | 0.1 g/kg |  |  |
| C[C@@H]1[C@H](O)[C@@H](C)/C=C/C=C/C=C/C=C/C=C/C=C/C=C/[C@H](O[C@@H]2O[C@H](C)[C@@H](O)[C@H](N)[C@@H]2O)C[C@@H]2O[C@](O)(C[C@@H](O)C[C@@H](O)[C@H](O)CC[C@@H](O)C[C@@H](O)CC(=O)O[C@H]1C)C[C@H](O)[C@H]2C(=O)O [AMPHOTERICIN B] | 58% | 0.0625 µg/mL (≈ 0.0676 µM) | 70% |  |  |  |
